Source: ChEMBL document CHEMBL4732158, “Bicyclic Ligand-Biased Agonists of S1P: Exploring Side Chain Modifications to Modulate the PK, PD, and Safety Profiles” (J Med Chem, 2021)
Values belong to the compound of their own block, whether it stands above or below them. The source made the active and inactive calls. The calls are words filed in the database; no cut-off is given here.

Key:
[1] = Drug concentration in Lewis rat blood assessed as concentration of parent compound at 5 mg/kg, po measured at 24 hrs by LC-MS/MS analysis; format: ADME, organism-based; settings: Lewis, blood, read-out: Ct
Outline: (§1)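 Lewis rats (n = 2−4) dosed orally at 0.5, 1, 2 or 5 mg/kg; blood parent and phosphate metabolite concentrations and lymphocyte counts taken 4 and 24 h post-dose; phosphate-to-parent ratio from 24 h levels; significance versus vehicle by ANOVA with Dunnett's test.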

[2] = Reduction in circulating lymphocytes count in Lewis rat at 5 mg/kg, po measured at 24 hrs by hematology analyzer based analysis; format: ADME, organism-based; parameters: scale not given: the % may be the effect or the level left; settings: in vivo
Outline: (§2)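 Lewis rats (n = 2−4) dosed orally; whole-blood lymphocyte counts taken 4 h and 24 h after dosing and reduction expressed versus vehicle-treated rats. Significance by ANOVA with Dunnett's test (p < 0.05 vs vehicle). Blood levels of parent and phosphate metabolite measured at the same time points in this PK/PD screen.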

Rattus norvegicus [3] = assay: Reduction in circulating lymphocytes count in Lewis rat at 5 mg/kg, po measured at 4 hrs by hematology analyzer based analysis; format: functional; parameters: scale not given: the % may be the effect or the level left; outline: as §2
[4] = Drug concentration in Lewis rat blood assessed as concentration of parent compound at 5 mg/kg, po measured at 4 hrs by LC-MS/MS analysis; format: ADME, organism-based; settings: read-out: Ct; outline: as §1
[5] = Pulmonary toxicity in Lewis rat assessed as fold elevation of BAL protein content at 5 mg/kg, po by chemistry analyzer based analysis relative to control; format: organism-based; settings: in vivo
Outline: (§3)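 Lewis rats dosed orally; bronchoalveolar lavage protein measured at study end, expressed as fold over vehicle control.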

[6] = Drug metabolism in Lewis rat blood assessed as parent compound concentration at 0.5 mg/kg, po measured at 4 hrs by LC-MS/MS analysis; format: ADME, organism-based; settings: in vivo, 0.5 mg/kg, 4 h, BLD = below limit of detection; outline: as §1
[7] = Reduction in circulating lymphocytes count in Lewis rat at 0.5 mg/kg, po measured at 4 hrs by hematology analyzer based analysis; format: ADME, organism-based; parameters: scale not given: the % may be the effect or the level left; settings: in vivo; outline: as §1
[8] = Drug metabolism in Lewis rat blood assessed as parent compound concentration at 0.5 mg/kg, po measured at 24 hrs by LC-MS/MS analysis; format: ADME, organism-based; outline: as §1
[9] = Reduction in circulating lymphocytes count in Lewis rat at 0.5 mg/kg, po measured at 24 hrs by hematology analyzer based analysis; format: ADME, organism-based; parameters: scale not given: the % may be the effect or the level left; settings: in vivo; outline: as §1
[10] = Cardiotoxicity in human iPSC derived cardiomyocytes assessed as change in heart rate at 10 nM measured over 2 hrs by multi-electrode array relative to control; format: toxicity, cell-based; settings: stem cell-derived cardiomyocyte, 0.01 µM
Outline: (§4)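 Phosphate metabolite of each compound prepared and tested on cultured human induced pluripotent stem cell-derived cardiomyocytes at 1 and 10 nM; beat rate change averaged over three or more replicates per concentration unless noted (some n = 2).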

[11] = Cardiotoxicity in human iPSC derived cardiomyocytes assessed as change in heart rate at 1 nM measured over 2 hrs by multi-electrode array relative to control; format: toxicity, cell-based; settings: stem cell-derived cardiomyocyte, 0.001 µM; outline: as §4
Rattus norvegicus [12] = assay: Antiinflammatory activity in complete freund's adjuvant-induced Lewis rat model of arthritis assessed as reduction in paw edema administered via oral gavage once daily by plethysmometric method; format: functional, organism-based
Rattus norvegicus [13] = assay: Antiinflammatory activity in complete freund's adjuvant-induced Lewis rat model of arthritis assessed as reduction in paw edema at 0.3 mg/kg, po administered via gavage once daily and measured at day 13 to 20 by plethysmometric method; format: functional, organism-based; settings: time 13-20 day
Rattus norvegicus [14] = assay: Antiinflammatory activity in complete freund's adjuvant-induced Lewis rat model of arthritis assessed as increase in paw volume at 1 mg/kg, po administered via gavage once daily by plethysmometric method; format: functional, organism-based
[15] = Reduction in circulating lymphocytes count in Lewis rat at 2 mg/kg, po measured at 24 hrs by hematology analyzer based analysis; format: Functional, organism-based; parameters: scale not given: the % may be the effect or the level left; settings: in vivo; outline: as §2
[16] = Drug concentration in Lewis rat blood assessed as concentration of parent compound at 2 mg/kg, po measured at 24 hrs by LC-MS/MS analysis; format: ADME, organism-based; settings: in vivo, read-out: Ct; outline: as §1
Rattus norvegicus [17] = assay: Reduction in circulating lymphocytes count in Lewis rat at 2 mg/kg, po measured at 4 hrs by hematology analyzer based analysis; format: functional; parameters: scale not given: the % may be the effect or the level left; settings: 2 mg/kg, 4 h; outline: as §2
[18] = Ratio of drug metabolism in Lewis rat blood assessed as phosphate ester metabolite to parent drug at 2 mg/kg, po measured at 24 hrs by LC-MS/MS analysis; format: ADME, organism-based; settings: in vivo; outline: as §1
[19] = Half life in Lewis rat at 2 mg/kg, po measured at 4 to 72 hrs; format: ADME, organism-based; settings: Lewis, in vivo, time 4-72 hrs
Outline: (§5)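 Half-life estimated from oral-dosing blood PK profiles in Lewis rats sampled at four time points: 4, 24, 48 and 72 h.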

[20] = Drug concentration in Lewis rat blood assessed as concentration of parent compound at 2 mg/kg, po measured at 4 hrs by LC-MS/MS analysis; format: ADME, organism-based; settings: read-out: Ct; outline: as §1
[21] = Pulmonary toxicity in Lewis rat assessed as fold elevation of BAL protein content at 10 mg/kg, po by chemistry analyzer based analysis relative to control; format: organism-based; settings: in vivo, 2 mg/kg, in the assay text read “2 mg/kg” for “10 mg/kg”; outline: as §3
[22] = Pulmonary toxicity in Lewis rat assessed as fold elevation of BAL protein content at 15 mg/kg, po by chemistry analyzer based analysis relative to control; format: organism-based; settings: in vivo; outline: as §3
[23] = Reduction in circulating lymphocytes count in Lewis rat at 1 mg/kg, po measured at 24 hrs by hematology analyzer based analysis; format: organism-based; parameters: scale not given: the % may be the effect or the level left; settings: in vivo; outline: as §1
Rattus norvegicus [24] = assay: Reduction in circulating lymphocytes count in Lewis rat at 1 mg/kg, po measured at 4 hrs by hematology analyzer based analysis; format: functional; parameters: scale not given: the % may be the effect or the level left; outline: as §1
[25] = AUC ratio in orally dosed Beagle dog blood assessed as phosphate metabolite to parent compound; format: ADME, organism-based, Canis lupus familiaris; settings: in vivo, po
Outline: (§6)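 Phosphate-to-parent ratio computed as blood AUC ratio after oral dosing in rats, dogs and monkeys.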

[26] = Drug metabolism in Lewis rat blood assessed as concentration of parent compound at 1 mg/kg, po measured at 24 hrs by LC-MS/MS analysis; format: ADME, organism-based; settings: Lewis, blood, read-out: Ct; outline: as §1
[27] = Drug metabolism in Lewis rat blood assessed as phosphate ester metabolite to parent ratio at 1 mg/kg, po measured at 24 hrs by LC-MS/MS analysis; settings: in vivo
[28] = Half life in Lewis rat at 1 mg/kg, po measured at 4 to 72 hrs; format: ADME, organism-based; settings: in vivo, time 4-72 hrs; outline: as §5
[29] = Drug concentration in Lewis rat blood assessed as concentration of parent compound at 1 mg/kg, po measured at 4 hrs by LC-MS/MS analysis; format: ADME, organism-based; settings: Lewis, blood, read-out: Ct; outline: as §1
[30] = AUC ratio in orally dosed cynomolgus monkey blood assessed as phosphate metabolite to parent compound; format: ADME, organism-based, Macaca fascicularis; settings: in vivo, po; outline: as §6
[31] = AUC ratio in orally dosed human blood assessed as phosphate metabolite to parent compound; format: ADME, organism-based; settings: po
[32] = AUC ratio in orally dosed Sprague-Dawley rat blood assessed as phosphate metabolite to parent compound; format: ADME, organism-based; settings: in vivo, po; outline: as §6
[33] = Pulmonary toxicity in Lewis rat assessed as fold elevation of BAL protein content at 1 mg/kg, po by chemistry analyzer based analysis relative to control; format: organism-based; settings: in vivo; outline: as §3
[34] = Ratio of drug metabolism in Lewis rat blood assessed as phosphate ester metabolite to parent drug at 5 mg/kg, po measured at 24 hrs by LC-MS/MS analysis; format: ADME, organism-based; settings: in vivo; outline: as §1
[35] = target: T1, Sphingosine 1-phosphate receptor 1 (Homo sapiens, UniProt P21453); assay: Agonist activity at recombinant human S1P1 expressed in CHO cell membranes assessed as stimulation of [35S]-GTPgammaS binding measured after 45 mins by liquid scintillation counting method; format: functional, Cell membrane
T1 sequence (P21453 whole entry): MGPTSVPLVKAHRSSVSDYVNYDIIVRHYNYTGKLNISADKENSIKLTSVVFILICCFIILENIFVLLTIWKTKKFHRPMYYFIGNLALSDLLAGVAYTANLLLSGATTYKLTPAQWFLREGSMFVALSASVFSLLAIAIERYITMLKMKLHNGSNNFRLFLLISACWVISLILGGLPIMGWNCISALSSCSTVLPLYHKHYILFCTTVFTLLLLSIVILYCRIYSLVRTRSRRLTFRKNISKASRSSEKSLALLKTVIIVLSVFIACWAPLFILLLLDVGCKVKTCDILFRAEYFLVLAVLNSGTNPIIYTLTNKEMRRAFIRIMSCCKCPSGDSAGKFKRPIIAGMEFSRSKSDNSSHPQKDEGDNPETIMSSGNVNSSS

[36] = target: T1, Sphingosine 1-phosphate receptor 1; assay: Agonist activity at human recombinant S1P1 expressed in CHO cells assessed as stimulation of ERK phosphorylation incubated for 7 mins by microplate reader analysis; format: cell-based
[37] = target: Sphingosine 1-phosphate receptor 3 (Homo sapiens, UniProt Q99500); assay: Agonist activity at recombinant human S1P3 expressed in CHO cell membranes assessed as stimulation of [35S]-GTPgammaS binding measured after 45 mins by liquid scintillation counting method; format: functional, Membrane
Chain of Sphingosine 1-phosphate receptor 3 (Q99500 whole entry, the tested form may be a part): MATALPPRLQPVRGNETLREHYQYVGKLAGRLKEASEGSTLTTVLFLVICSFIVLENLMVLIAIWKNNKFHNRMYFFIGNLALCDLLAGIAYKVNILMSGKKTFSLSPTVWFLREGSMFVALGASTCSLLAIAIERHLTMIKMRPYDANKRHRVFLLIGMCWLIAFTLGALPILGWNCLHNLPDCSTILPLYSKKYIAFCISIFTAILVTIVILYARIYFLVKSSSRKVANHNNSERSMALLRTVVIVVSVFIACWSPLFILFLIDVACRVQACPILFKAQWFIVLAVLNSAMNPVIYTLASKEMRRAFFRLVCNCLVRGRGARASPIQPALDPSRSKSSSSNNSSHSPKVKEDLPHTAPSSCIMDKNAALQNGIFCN

[38] = target: T1, Sphingosine 1-phosphate receptor 1; assay: Agonist activity at human recombinant C-terminal GFP-fused S1P1 expressed in CHO cells assessed as induction of receptor internalization incubated for 50 mins by fluorescence based confocal laser scanning microscopic analysis; format: cell-based
[39] = target: T1, Sphingosine 1-phosphate receptor 1; assay: Displacement of [33P]-SIP from human recombinant S1P1 expressed in CHO cell membranes measured after 45 mins by TopCount scintillation counting method; parameters: species or system Cell membrane

concentration at 24 h [1]: 28 nM
Activity [2]: 70%
concentration at 4 h [4]: 360 nM
Compound: CCCOCCOC[C@@H]1CCc2cc([C@H]3CC[C@](N)(CO)C3)ccc2C1
Activity (Rattus norvegicus [3]): 72%
fold change (FC) [5]: 1.4

Ct [6]: Bld
Activity [7]: 0%
concentration at 24 h ([8]; Lewis, blood, read-out: Ct): < 31 nM
Activity [9]: 63%
Compound: CCCCCSC[C@@H]1CCc2cc([C@H]3CC[C@](N)(CO)C3)ccc2C1

Ct [6]: Bld
Activity [7]: 0%
Ct ([8]; in vivo, 0.5 mg/kg, 24 h, BLD = below limit of detection): Bld
Activity [9]: 56%
Compound: CCCCCSC[C@H]1CCc2cc([C@H]3CC[C@](N)(CO)C3)ccc2C1
Activity [10]: -41%
Activity [11]: -29%

Compound: COCCCCCC1CCc2cc([C@H]3CC[C@](N)(CO)C3)ccc2C1 (single isomer, unassigned; 24)
Activity (Rattus norvegicus [12]): Dose-dependent effect
Activity (Rattus norvegicus [13]): inactive
Activity (Rattus norvegicus [14]): inactive

Activity [15]: 78%
concentration [16]: 78 nM
Ratio [18]: 0.77
half-life [19]: 16 h
concentration ([20]; in vivo, 2 mg/kg, 4 h, 2 mg/kg, 4 h): 271 nM
Compound: COCCCCC1CCc2cc([C@H]3CC[C@](N)(CO)C3)ccc2C1 (stereo in doubt; 13b)
Activity [10]: -29%
Activity (Rattus norvegicus [17]): 65%
Activity [11]: -15%
fold change (FC) [21]: 2.1

Activity [15]: 74%
concentration [16]: 33 nM
Ratio [18]: 2.8
half-life [19]: 13 h
concentration at 4 h ([20]; Lewis, blood): 141 nM
Compound: COCCCC1CCc2cc([C@H]3CC[C@](N)(CO)C3)ccc2C1 (stereo in doubt; 22a)
fold change (FC) [22]: 3
Activity (Rattus norvegicus [17]): 76%

Activity [23]: 76%
Ratio AUC [25]: 2.4
concentration at 24 h [26]: 51 nM
Ratio [27]: 1.2
half-life [28]: > 100 h
concentration at 4 h [29]: 36 nM
Ratio AUC [30]: 0.3
Ratio AUC [31]: 0.1
Ratio AUC [32]: 2.5
Compound: CCCCCC[C@@H]1CCc2cc([C@H]3CC[C@](N)(CO)C3)ccc2C1 [BMS-986104]
Activity (Rattus norvegicus [24]): 23%
Activity [10]: -33%
Activity [11]: -2%
fold change (FC) [33]: 1.1

concentration at 24 h [1]: 10 nM
Activity [2]: 75%
concentration at 4 h [4]: 109 nM
Ratio [34]: 2.3
Compound: CCCC[S+]([O-])C[C@@H]1CCc2cc([C@H]3CC[C@](N)(CO)C3)ccc2C1 (stereo partly drawn)
Activity (Rattus norvegicus [3]): 0%
fold change (FC) [5]: 1.5

EC50 [35]: 2.1 nM
EC50 [36]: 5.2 nM
EC50 [37]: > 1000 nM
EC50 [38]: 0.4 nM
IC50 [39]: 0.04 nM
Compound: CCOCCC[C@H]1CCc2cc([C@H]3CC[C@](N)(COP(=O)(O)O)C3)ccc2C1
